From PMC10928719 (ACS Infectious Diseases, 2024)
Where two headings read alike, the source gives them in different places.

Key:
[1] = system: human osteosarcoma (HOS) cells; assay: Cellular cytotoxicity; type: cell-based; conditions: 50% reduction in the level of ATP in HOS cells, 48 h
Method in brief: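 HOS cells grown in DMEM with 5% FBS, 5% newborn calf serum and penicillin/streptomycin, then seeded at 4000 cells/well the day before the assay. Test compound was added over 250 μM to 0.05 μM and cells were held at 37 °C for 48 h. ATP luminescence reagent was read after 20 min at room temperature. CC50 came from a nonlinear regression fit.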

[2] = system: HIV-1 vector with IN mutant N155H; assay: Single-round infection assay, IN mutant N155H; type: cell-based; conditions: Human immunodeficiency virus 1, read-out: EC50 N155H
Method in brief: (§1)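 293 cells were co-transfected by calcium phosphate with pNLNgoMIVR–ΔLUC (16 μg; WT or IN mutant) plus pHCMV-g (4 μg) and washed ~6 h later. Supernatant was harvested 48 h later, clarified, filtered and diluted. HOS cells (4000/well) were pretreated 3 h at 37 °C with test compound (11 dilutions, 5 μM–0.0001 μM), then infected for 48 h. Luciferase was read and EC50 fitted by nonlinear regression.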

[3] = system: HIV-1 vector with IN mutant G140S/Q148H; assay: Single-round infection assay, IN mutant G140S/Q148H; type: cell-based; conditions: Human immunodeficiency virus 1, read-out: EC50 G140S/Q148H
Method in brief: as §1

[4] = system: HIV-1 vector with wild-type (WT) IN; assay: Single-round infection assay, viral construct with WT IN; type: cell-based; conditions: read-out: EC50 WT, single-round HIV-1 vector, HOS cells
Method in brief: as §1

[5] = system: HIV-1 vector with IN mutant R263K; assay: Single-round infection assay, IN mutant R263K; type: cell-based; conditions: read-out: EC50 R263K, single-round HIV-1 vector
Method in brief: as §1

[6] = system: HIV-1 vector with IN mutant G118R; assay: Single-round infection assay, IN mutant G118R; type: cell-based; conditions: for resistance / loss of potency against G118R mutant: our single-round infection assays
Method in brief: as §1

[7] = system: HIV-1 vector with IN mutant S230N; assay: Single-round infection assay, IN mutant S230N; type: cell-based; conditions: read-out: EC50 S230N, single-round HIV-1 vector
Method in brief: as §1

[8] = system: HIV-1 vector with wild-type (WT) IN; conditions: read-out: EC50 WT, single-round HIV-1 vector, previously reported ref 46; cited from earlier work
[9] = system: HIV-1 vector with IN mutant E138K/Q148K; assay: Single-round infection assay, IN mutant E138K/Q148K; type: cell-based; conditions: Human immunodeficiency virus 1, read-out: EC50 E138K/Q148K
Method in brief: (§2)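 Vector carrying the mutant IN was made by calcium phosphate co-transfection of 293 cells with pNLNgoMIVR–ΔLUC (16 μg) and pHCMV-g (4 μg); supernatant was collected 48 h after washing. HOS cells were exposed 3 h at 37 °C to test compound (11 dilutions, 5 μM–0.0001 μM), then infected for 48 h. Luciferase luminescence gave EC50 by nonlinear regression; n = 4 independent experiments, each in triplicate.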

[10] = system: HIV-1 vector with IN mutant G140A/Q148K; assay: Single-round infection assay, IN mutant G140A/Q148K; type: cell-based; conditions: Human immunodeficiency virus 1, read-out: EC50 G140A/Q148K
Method in brief: as §2

[11] = system: HIV-1 vector with IN mutant G140S/Q148R; assay: Single-round infection assay, IN mutant G140S/Q148R; type: cell-based; conditions: Human immunodeficiency virus 1, read-out: EC50 G140S/Q148R
Method in brief: as §2

[12] = system: HIV-1 vector with IN mutant L74M/G140C/Q148R; assay: Single-round infection assay, IN mutant L74M/G140C/Q148R; type: cell-based; conditions: Human immunodeficiency virus 1, read-out: EC50 L74M/G140C/Q148R
Method in brief: as §2

[13] = system: HIV-1 vector with IN mutant T97A/G140S/Q148H; assay: Single-round infection assay, IN mutant T97A/G140S/Q148H; type: cell-based; conditions: Human immunodeficiency virus 1, read-out: EC50 T97A/G140S/Q148H
Method in brief: as §2

[14] = system: HIV-1 vector with IN mutant E138A/G140S/Q148H; assay: Single-round infection assay, IN mutant E138A/G140S/Q148H; type: cell-based; conditions: Human immunodeficiency virus 1, read-out: EC50 E138A/G140S/Q148H
Method in brief: as §2

[15] = system: HIV-1 vector with IN mutant E138K/G140A/Q148K; assay: Single-round infection assay, IN mutant E138K/G140A/Q148K; type: cell-based; conditions: Human immunodeficiency virus 1, read-out: EC50 E138K/G140A/Q148K
Method in brief: as §2

[16] = system: HIV-1 vector with IN mutant E138K/G140C/Q148R; assay: Single-round infection assay, IN mutant E138K/G140C/Q148R; type: cell-based; conditions: Human immunodeficiency virus 1, read-out: EC50 E138K/G140C/Q148R
Method in brief: as §2

[17] = system: HIV-1 vector with IN mutant E138K/G140S/Q148H; assay: Single-round infection assay, IN mutant E138K/G140S/Q148H; type: cell-based; conditions: Human immunodeficiency virus 1, read-out: EC50 E138K/G140S/Q148H
Method in brief: as §2

[18] = target: Sso7d IN (HIV-1 integrase) (UniProt P12497+P39476); assay: In vitro IN strand transfer assay; type: biochemical
[19] = system: HIV-1 vector with IN mutant G118R; conditions: single-round infection assays; cited from earlier work
[20] = system: HIV-1 vector with IN mutant R263K; conditions: single-round infection assays; cited from earlier work
[21] = system: HIV-1 vector with IN mutant G140S/Q148H; conditions: single-round infection assays; cited from earlier work

SMILES | EC50 [2] | EC50 [3] | resistance / loss of potency against G118R mutant [6] | EC50 [8] | also measured
O=C(NCc1ccc(F)cc1F)c1cn2cc[nH]c(=O)c2c(O)c1=O [6a] | 457 ± 21 nM | > 5000 nM | – | – | CC50 [1]: 150000 ± 19900 nM
COCC(C)n1ccn2cc(C(=O)NCc3ccc(F)cc3F)c(=O)c(O)c2c1=O (centres unmarked) [6k] | 5 ± 0.7 nM | 34.1 ± 5.4 nM | – | – | –
COC(Cn1ccn2cc(C(=O)NCc3ccc(F)cc3F)c(=O)c(O)c2c1=O)OC [6l] | 27.7 ± 2.7 nM | 1150 ± 114 nM | – | – | –
CC(C)=CCC/C(C)=C/Cn1ccn2cc(C(=O)NCc3ccc(F)cc3F)c(=O)c(O)c2c1=O [6m] | 81.6 ± 7.6 nM | 365 ± 43.3 nM | – | – | EC50 [4]: 38.9 ± 6.7 nM
O=C(NCc1ccc(F)cc1F)c1cn2c(c(O)c1=O)C(=O)NCC2 [7a] | – | > 5000 nM | – | – | EC50 [5]: 148 ± 36.5 nM
COC(CN1CCn2cc(C(=O)NCc3ccc(F)cc3F)c(=O)c(O)c2C1=O)OC [7l] | 6.3 ± 0.7 nM | 394 ± 39 nM | – | – | EC50 ([6]; read-out: EC50 G118R, single-round HIV-1 vector, IN G118R): 36.4 ± 1.3 nM
CC(C)CCCC(C)CCN1CCn2cc(C(=O)NCc3ccc(F)cc3F)c(=O)c(O)c2C1=O (centres unmarked) [7m] | 25.6 ± 4.2 nM | 109 ± 20.5 nM | – | – | EC50 [4]: 21.4 ± 2.5 nM; EC50 [7]: 41.8 ± 4.2 nM
O=C(NCc1c(F)cc(F)cc1F)c1cn2c(c(O)c1=O)C(=O)N1[C@H]3CC[C@H](C3)O[C@@H]1C2 [BIC, bictegravir] | – | – | 4 × | 2.4 ± 0.4 nM | –
C[C@H]1CO[C@@H]2Cn3cc(C(=O)NCc4ccc(F)cc4F)c(=O)c(O)c3C(=O)N12 [CAB, cabotegravir] | – | – | 17 × | 1.8 ± 0.5 nM | EC50 [9]: 772 ± 72.2 nM; EC50 [10]: 393 ± 51.1 nM; EC50 [11]: 415 ± 14.5 nM; EC50 [12]: 220 ± 41.2 nM; EC50 [13]: 43.7 ± 4.2 nM; EC50 [14]: 70.2 ± 9 nM; EC50 [15]: 610 ± 8.6 nM; EC50 [16]: 134.2 ± 0.3 nM; EC50 [17]: 93 ± 6.1 nM; IC50 [18]: 381 nM
C[C@@H]1CCO[C@H]2Cn3cc(C(=O)NCc4ccc(F)cc4F)c(=O)c(O)c3C(=O)N12 [DTG, dolutegravir] | – | – | 9 × | 2.6 ± 0.3 nM | reduction in susceptibility relative to WT, G118R [19]: > 5 fold; reduction in susceptibility relative to WT, R263K [20]: 2 fold; reduction in susceptibility relative to WT, G140S/Q148H [21]: 2 fold
